Assay results published in ChEMBL document CHEMBL1157729, “Structure-activity relationship and mechanism of action studies of manzamine analogues for the control of neuroinflammation and cerebral infections” (J Med Chem, 2010).

Experiments:
Plasmodium berghei [1] = experiment: Antiplasmodial activity against Plasmodium berghei NK65 infected in Swiss Webster mice (Mus musculus) assessed as average parasitaemia at 100 mg/kg, perorally administered 1 day after infection measured after 28 days post infection; type: functional; conditions: route oral
In short: (§1)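 Male Swiss Webster mice (18-20 g, ≥5/group) inoculated i.p. with 2×10^7 P. berghei NK-65 parasitized RBC, given a single oral dose (100 μl, SSV or dilute HCl vehicle); parasitemia by Giemsa-stained tail blood smears days 5–28; activity as % decrease versus untreated controls on day 5.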

Plasmodium berghei [2] = experiment: Antiplasmodial activity against Plasmodium berghei NK65 infected in Swiss Webster mice (Mus musculus) assessed as average parasitaemia at 5 mg/kg, perorally administered 1 day after infection for 3 days measured after 21 days post infection; type: functional; conditions: route oral
HeLa [3] = experiment: Cell cycle arrest in human HeLa cells assessed as decrease in G2/M phase accumulation at 10 uM after 24 hrs by FACS analysis; type: functional; design: scale not given: the % may be the effect or the level left
Plasmodium berghei [4] = experiment: Antiplasmodial activity against Plasmodium berghei NK65 infected in Swiss Webster mice (Mus musculus) assessed as average parasitaemia at 1.1 mg/kg, perorally administered 1 day after infection for 3 days measured after 14 days post infection; type: functional; conditions: route oral
Mus musculus [5] = experiment: Toxicity in Plasmodium berghei NK65 infected Swiss Webster mice (Mus musculus) assessed as weight loss at 200 mg/kg, perorally; type: organism-based; design: dose 200 mg/kg, route oral; conditions: in vivo, po
In short: (§2)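 P. berghei NK-65 infection in male Swiss Webster mice (18-20 g; 2×10^7 parasitized erythrocytes i.p.; ≥5 per group). A single oral dose of 100 μl, diluted in SSV or 0.01 M HCl, then observation for toxicity signs and body weight. Parasitemia read from Giemsa-stained tail smears from day 5 through day 28. Mice free of parasitemia through day 28 counted as cured.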

Plasmodium berghei [6] = experiment: Antiplasmodial activity against Plasmodium berghei NK65 infected in Swiss Webster mice (Mus musculus) assessed as average parasitaemia at 10 mg/kg, perorally administered 1 day after infection for 3 days measured after 28 days post infection; type: functional; conditions: route oral
In short: (§3)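 Male Swiss Webster mice (18-20 g, ≥5/group) inoculated i.p. with 2×10^7 P. berghei NK-65 parasitized RBC; oral dosing (100 μl, SSV or dilute HCl vehicle) once daily for 3 days from day 1; Giemsa-stained tail blood smears days 5–28; inhibition is % decrease versus untreated controls on day 5.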

Plasmodium berghei [7] = experiment: Antiplasmodial activity against Plasmodium berghei NK65 infected in Swiss Webster mice (Mus musculus) at 3.3 mg/kg, po; type: functional
In short: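 Male Swiss Webster mice (18-20 g), at least 5 per group, inoculated i.p. with 2×10^7 P. berghei NK-65-parasitized red cells from a donor mouse. Oral dosing (100 μl, in SSV or 0.01 M HCl dilutions) from day one post-infection on a 3-day schedule (modified Peters test). Giemsa-stained tail-blood smears read from day 5 to day 28. Cure means no parasitemia through day 28.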

[8] = Antineuroinflammatory activity in LPS-stimulated rat neonatal microglia assessed as inhibition of PMA-induced superoxide anion production preincubated 15 mins prior to PMA challenge measured after 70 mins; type: functional, cell-based
Plasmodium berghei [9] = experiment: Antiplasmodial activity against Plasmodium berghei NK65 infected in Swiss Webster mice (Mus musculus) assessed as average parasitaemia at 1.1 mg/kg, perorally administered 1 day after infection for 3 days measured after 28 days post infection; type: functional; conditions: route oral; in short: as §3
Plasmodium berghei [10] = experiment: Antiplasmodial activity against Plasmodium berghei NK65 infected in Swiss Webster mice (Mus musculus) assessed as average parasitaemia at 100 mg/kg, perorally administered 1 day after infection measured after 21 days post infection; type: functional; conditions: route oral; in short: as §1
Plasmodium berghei [11] = experiment: Antiplasmodial activity against Plasmodium berghei NK65 infected in Swiss Webster mice (Mus musculus) assessed as average parasitaemia at 100 mg/kg, perorally administered 1 day after infection measured after 10 days post infection; type: functional; conditions: route oral
Plasmodium berghei [12] = experiment: Antiplasmodial activity against Plasmodium berghei infected in mice (Mus musculus) at 5 mg/kg, subcutaneously administered 1 day post infection for 3 days; type: functional; conditions: route subcutaneous
HeLa [13] = experiment: Cell cycle arrest in human HeLa cells assessed as increase in G0/G1 phase accumulation at 3 uM after 24 hrs by FACS analysis; type: functional
Plasmodium berghei [14] = experiment: Antiplasmodial activity against Plasmodium berghei NK65 infected in Swiss Webster mice (Mus musculus) assessed as average parasitaemia at 5 mg/kg, perorally administered 1 day after infection for 3 days measured after 28 days post infection; type: functional; conditions: route oral
Plasmodium berghei [15] = experiment: Antiplasmodial activity against Plasmodium berghei NK65 infected in Swiss Webster mice (Mus musculus) assessed as average parasitaemia at 200 mg/kg, perorally administered 1 day after infection measured after 28 days post infection; type: functional; conditions: Plasmodium berghei, NK65, route oral; in short: as §1
Plasmodium yoelii = experiment: Antiplasmodial activity against Plasmodium yoelii infected in perorally dosed mice (Mus musculus); type: functional; conditions: po
Plasmodium berghei [16] = experiment: Antiplasmodial activity against Plasmodium berghei NK65 infected in Swiss Webster mice (Mus musculus) assessed as average parasitaemia at 3.3 mg/kg, perorally administered 1 day after infection for 3 days measured after 10 days post infection; type: functional; conditions: route oral
Plasmodium berghei [17] = experiment: Antiplasmodial activity against Plasmodium berghei NK65 infected in Swiss Webster mice (Mus musculus) assessed as average parasitaemia at 10 mg/kg, perorally administered 1 day after infection for 3 days measured after 10 days post infection; type: functional; conditions: route oral
Plasmodium berghei [18] = experiment: Antiplasmodial activity against Plasmodium berghei NK65 infected in Swiss Webster mice (Mus musculus) assessed as parasitaemia cure at 3.3 mg/kg, perorally administered 1 day after infection for 3 days measured after 28 days post infection; type: functional; conditions: route oral
In short: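 Male Swiss Webster mice (18-20 g), at least 5 per group, inoculated i.p. with 2×10^7 P. berghei NK-65 parasitized red cells from a donor mouse. Oral dosing (100 μl, in SSV or dilute HCl) from day one after infection, three-day modified Peters suppressive schedule. Giemsa-stained tail blood smears from day 5 through day 28. Inhibition is % parasitemia drop on day 5 versus untreated controls. Cure means no parasitemia through day 28.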

Plasmodium berghei [19] = experiment: Antiplasmodial activity against Plasmodium berghei NK65 infected in Swiss Webster mice (Mus musculus) assessed as average parasitaemia at 10 mg/kg, perorally administered 1 day after infection for 3 days measured after 7 days post infection; type: functional; conditions: route oral
Mus musculus [20] = experiment: Toxicity in Plasmodium berghei NK65 infected Swiss Webster mice (Mus musculus) assessed as behavioral change at 100 mg/kg, perorally; type: organism-based; design: dose 100 mg/kg, route oral; conditions: in vivo, po; in short: as §2
Plasmodium berghei [21] = experiment: Antiplasmodial activity against Plasmodium berghei NK65 infected in Swiss Webster mice (Mus musculus) assessed as inhibition of parasitaemia at 10 mg/kg, perorally administered 1 day after infection for 3 days measured after 5 days post infection; type: functional; conditions: route oral; in short: as §3
Plasmodium berghei [22] = experiment: Antiplasmodial activity against Plasmodium berghei NK65 infected in Swiss Webster mice (Mus musculus) assessed as average parasitaemia at 50 mg/kg, perorally administered 1 day after infection measured after 10 days post infection; type: functional; conditions: route oral
Mus musculus [23] = experiment: Toxicity in Plasmodium berghei NK65 infected Swiss Webster mice (Mus musculus) at 10 mg/kg, intraperitoneally for 3 days administered 1 day after infection measured after 5 days post infection; type: organism-based; design: dose 10 mg/kg, route intraperitoneal; conditions: in vivo, ip, 120 h
Mus musculus [24] = experiment: Toxicity in Plasmodium berghei NK65 infected Swiss Webster mice (Mus musculus) assessed as weight loss at 10 mg/kg, intraperitoneally administered 1 day after infection measured after 3 days post infection; type: organism-based; design: dose 10 mg/kg, route intraperitoneal; conditions: in vivo, ip, 72 h
Plasmodium berghei [25] = experiment: Antiplasmodial activity against Plasmodium berghei NK65 infected in Swiss Webster mice (Mus musculus) assessed as inhibition of parasitaemia at 200 mg/kg, perorally administered 1 day after infection measured after 5 days post infection; type: functional; conditions: Plasmodium berghei, NK65, route oral; in short: as §1

O[C@]12C=C(c3nccc4c3[nH]c3ccccc34)[C@@H]3CCN(CCCC/C=C\CC1)C[C@@]31C[C@@H]3/C=C\CCCCN3[C@H]12 [MANZAMINE A]
inhibition in vivo at 100 mg/kg (Plasmodium berghei [1]): 0%
inhibition in vivo at 5 mg/kg (Plasmodium berghei [2]): 21.7%
Activity (HeLa [3]): 13.6%
inhibition in vivo at 1.1 mg/kg (Plasmodium berghei [4]): 21.7%
Activity (Mus musculus [5]): Toxic
inhibition in vivo at 10 mg/kg (Plasmodium berghei [6]): 3.3%
inhibition in vivo at 3.3 mg/kg (Plasmodium berghei [7]): > 30%
IC50 [8]: 100 nM
inhibition in vivo at 1.1 mg/kg (Plasmodium berghei [9]): 58.6%
inhibition in vivo at 100 mg/kg (Plasmodium berghei [10]): 0%
inhibition in vivo at 100 mg/kg (Plasmodium berghei [11]): 0%
Activity (Plasmodium berghei [12]): 19.7 days
Activity (HeLa [13]): 56.2%
inhibition in vivo at 5 mg/kg (Plasmodium berghei [14]): 39.3%
inhibition in vivo at 200 mg/kg (Plasmodium berghei [15]): 0%
ED50 (Plasmodium yoelii): 0.57 mg/kg
ED90 (Plasmodium yoelii): 1.7 mg/kg
inhibition in vivo at 3.3 mg/kg (Plasmodium berghei [16]): 4.3%
inhibition in vivo at 10 mg/kg (Plasmodium berghei [17]): 0.4%
inhibition in vivo at 3.3 mg/kg (Plasmodium berghei [18]): 25%
inhibition in vivo at 10 mg/kg (Plasmodium berghei [19]): 0.2%
Activity (Mus musculus [20]): Non-toxic
inhibition in vivo at 10 mg/kg (Plasmodium berghei [21]): 98%
inhibition in vivo at 50 mg/kg (Plasmodium berghei [22]): 0%
Activity (Mus musculus [23]): Toxic
Activity (Mus musculus [24]): Toxic
inhibition in vivo at 200 mg/kg (Plasmodium berghei [25]): 100%
